Reference: ChEMBL document CHEMBL1125910, “Design of a well-absorbed renin inhibitor” (J Med Chem, 1991)

How the values were obtained:
[1] = biological target: T1, Renin (Homo sapiens, UniProt P00797); test: Compound was evaluated for the inhibitory concentration against purified human renal renin at pH 6.5
T1 sequence (P00797 whole entry): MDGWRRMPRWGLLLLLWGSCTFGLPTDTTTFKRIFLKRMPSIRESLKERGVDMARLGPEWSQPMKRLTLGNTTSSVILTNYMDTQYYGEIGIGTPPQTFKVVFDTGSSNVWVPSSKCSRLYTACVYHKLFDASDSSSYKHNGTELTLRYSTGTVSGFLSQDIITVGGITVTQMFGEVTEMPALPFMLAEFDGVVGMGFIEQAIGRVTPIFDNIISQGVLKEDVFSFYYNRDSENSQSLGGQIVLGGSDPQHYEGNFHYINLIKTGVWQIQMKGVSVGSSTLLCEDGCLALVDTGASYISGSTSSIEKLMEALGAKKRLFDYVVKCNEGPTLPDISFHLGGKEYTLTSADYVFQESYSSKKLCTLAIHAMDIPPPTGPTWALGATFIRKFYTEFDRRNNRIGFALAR

[2] = biological target: T1, Renin; test: Compound was evaluated for the inhibitory concentration against human plasma renin at pH 7.4; format: cell-free
Outline: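 Renin inhibition assayed in human plasma, with plasma renin as the enzyme source, at pH 7.4. IC50 reported in nM.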

[3] = test system: Rattus norvegicus; test: Upon intraduodenal administration in rats at a dose of 10 mg/kg, systemic plasma levels calculated after 30 min.; format: functional, organism-based; design: dose 10 mg/kg
Outline: (§1)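 Anesthetized rats given 10 mg/kg intraduodenally. Blood sampled at 10 and 30 min from the portal vein and from the systemic circulation. Drug level in plasma measured by renin inhibition assay, reported in ng/mL as mean ± SE, n = 3 (some groups 5 or 6).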

[4] = biological target: T2, Cathepsin D (Bos taurus) (UniProt P80209); test: Inhibitory activity against cathepsin D in bovine at 1*10e-5 M concentration.
T2 sequence (whole entry): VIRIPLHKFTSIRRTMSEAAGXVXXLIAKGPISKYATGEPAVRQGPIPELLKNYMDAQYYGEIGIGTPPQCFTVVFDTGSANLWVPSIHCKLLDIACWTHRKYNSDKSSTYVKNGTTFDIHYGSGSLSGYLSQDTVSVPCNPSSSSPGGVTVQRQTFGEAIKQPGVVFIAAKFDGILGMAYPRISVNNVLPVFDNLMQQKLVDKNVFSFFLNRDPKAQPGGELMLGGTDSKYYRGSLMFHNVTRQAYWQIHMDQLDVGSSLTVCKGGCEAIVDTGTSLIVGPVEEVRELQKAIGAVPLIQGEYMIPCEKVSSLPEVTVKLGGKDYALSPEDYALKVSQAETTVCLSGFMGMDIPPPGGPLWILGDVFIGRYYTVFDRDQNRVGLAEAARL
Outline: (§2)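 Bovine or human cathepsin D, assayed at pH 3.0; percent inhibition recorded with inhibitor at 1 × 10^-5 M, and also at 1 × 10^-7 M.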

[5] = test system: Rattus norvegicus; test: Upon intraduodenal administration in rats at a dose of 10 mg/kg, portal plasma levels calculated after 30 min.; format: functional, organism-based; design: dose 10 mg/kg; outline: as §1
[6] = test system: Rattus norvegicus; test: Upon intraduodenal administration in rats at a dose of 10 mg/kg, portal plasma levels calculated after 10 min.; format: functional, organism-based; design: dose 10 mg/kg; outline: as §1
[7] = biological target: Pepsin A (Sus scrofa) (UniProt P00791); test: Inhibitory activity against pepsin in porcine at 1*10e-5 M concentration.; format: functional
Pepsin A (Sus scrofa), sequence (P00791 60-385 limits assumed): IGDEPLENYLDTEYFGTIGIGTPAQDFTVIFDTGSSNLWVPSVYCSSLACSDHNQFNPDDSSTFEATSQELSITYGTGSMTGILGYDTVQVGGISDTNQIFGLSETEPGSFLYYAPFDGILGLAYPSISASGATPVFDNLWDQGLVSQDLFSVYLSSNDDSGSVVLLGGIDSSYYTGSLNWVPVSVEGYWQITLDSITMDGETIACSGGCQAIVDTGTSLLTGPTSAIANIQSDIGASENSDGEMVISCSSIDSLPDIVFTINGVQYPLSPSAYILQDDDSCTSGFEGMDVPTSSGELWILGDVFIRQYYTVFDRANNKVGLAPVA
Outline: (§3)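 Human or porcine pepsin, assayed at pH 2.0; percent inhibition recorded with inhibitor at 1 × 10^-5 M.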

[8] = test system: Rattus norvegicus; test: Upon intraduodenal administration in rats at a dose of 10 mg/kg, systemic plasma levels calculated after 10 min.; format: functional, organism-based; design: dose 10 mg/kg; outline: as §1
[9] = biological target: Cathepsin D (Homo sapiens) (UniProt P07339); test: Inhibitory activity against cathepsin D in human at 1*10e-7 M concentration.; outline: as §2
Cathepsin D (Homo sapiens), sequence (P07339 65-162 limits assumed): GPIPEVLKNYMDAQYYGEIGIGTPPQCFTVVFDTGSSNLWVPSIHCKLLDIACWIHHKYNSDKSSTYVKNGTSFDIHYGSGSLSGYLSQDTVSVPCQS
Cathepsin D (Homo sapiens), sequence (P07339 169-412 limits assumed): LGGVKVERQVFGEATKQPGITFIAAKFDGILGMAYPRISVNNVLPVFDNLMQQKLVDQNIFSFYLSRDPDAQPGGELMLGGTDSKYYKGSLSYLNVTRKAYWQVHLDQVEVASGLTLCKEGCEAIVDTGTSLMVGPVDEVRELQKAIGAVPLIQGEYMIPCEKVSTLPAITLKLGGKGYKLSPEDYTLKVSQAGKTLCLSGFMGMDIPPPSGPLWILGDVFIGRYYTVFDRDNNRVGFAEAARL

[10] = biological target: Pepsin A (Homo sapiens) (UniProt P0DJD9); test: Inhibitory activity against human pepsin at 1*10e-5 M; format: functional; outline: as §3
Pepsin A (Homo sapiens), sequence (P0DJD9 63-388 limits assumed): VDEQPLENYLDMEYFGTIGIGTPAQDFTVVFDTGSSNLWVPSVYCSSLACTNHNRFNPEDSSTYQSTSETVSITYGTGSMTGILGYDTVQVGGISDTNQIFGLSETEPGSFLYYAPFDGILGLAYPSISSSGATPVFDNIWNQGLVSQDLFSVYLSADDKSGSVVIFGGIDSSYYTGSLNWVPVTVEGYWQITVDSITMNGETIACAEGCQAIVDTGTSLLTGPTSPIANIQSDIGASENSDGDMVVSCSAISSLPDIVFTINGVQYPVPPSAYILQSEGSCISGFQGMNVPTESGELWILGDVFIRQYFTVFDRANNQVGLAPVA

[11] = biological target: Cathepsin D (Homo sapiens) (UniProt P07339); test: Inhibitory activity against cathepsin D in human at 1*10e-5 M concentration.; outline: as §2
[12] = biological target: T2, Cathepsin D (Bos taurus); test: Inhibitory activity against cathepsin D in bovine at 1*10e-7 M concentration.; outline: as §2

| Compound | IC50 [1] | IC50 [2] | inhibition [4] | inhibition [7] | inhibition [9] | inhibition [10] | inhibition [11] | inhibition [12] | Plasma level [3] | Plasma level [5] | Plasma level [6] | Plasma level [8] |
| --- | --- | --- | --- | --- | --- | --- | --- | --- | --- | --- | --- | --- |
| CCN1C[C@@H]([C@H](O)[C@H](CC2CCCCC2)NC(=O)[C@H](Cc2cn(C)cn2)NC(=O)[C@@H](CC(=O)N2CCOCC2)Cc2ccccc2)OC1=O | 7.4 nM | 58 nM | – | – | – | – | – | – | – | – | – | – |
| CCN1C[C@@H]([C@H](O)[C@H](CC2CCCCC2)NC(=O)[C@H](Cc2c[nH]cn2)NC(=O)[C@@H](CC(=O)N2CCOCC2)Cc2ccccc2)OC1=O | – | – | 2% | 2% | – | – | – | – | 34 ng/mL | 390 ng/mL | 280 ng/mL | 55 ng/mL |
| CCN1C[C@@H]([C@H](O)[C@H](CC2CCCCC2)NC(=O)[C@H](Cc2cccs2)NC(=O)[C@@H](CC(=O)N2CCOCC2)Cc2ccccc2)OC1=O | 1.5 nM | 43 nM | – | – | – | – | – | – | – | – | – | – |

Continued by falling IC50 [1], values first:

| IC50 [1] | IC50 [2] | inhibition [4] | inhibition [7] | inhibition [9] | inhibition [10] | inhibition [11] | inhibition [12] | Compound | Plasma level [3] | Plasma level [5] | Plasma level [6] | Plasma level [8] |
| --- | --- | --- | --- | --- | --- | --- | --- | --- | --- | --- | --- | --- |
| 1.1 nM | 21 nM | – | – | – | – | – | – | CCN1C[C@@H]([C@H](O)[C@H](CC2CCCCC2)NC(=O)[C@H](Cc2cc[nH]n2)NC(=O)[C@@H](CC(=O)N2CCOCC2)Cc2ccccc2)OC1=O | 7 ng/mL | 58 ng/mL | 28 ng/mL | 6.7 ng/mL |
| 0.6 nM | 8.1 nM | 93% | 57% | 40% | 26% | 100% | 28% | CCN1C[C@@H]([C@H](O)[C@H](CC2CCCCC2)NC(=O)[C@H](Cc2cscn2)NC(=O)[C@@H](CC(=O)N2CCOCC2)Cc2ccccc2)OC1=O | 300 ng/mL | 1100 ng/mL | 1900 ng/mL | 320 ng/mL |
